Assay results published in the EternaBench riboswitch data.

System: MS2 coat protein
Test: apparent Kd, MS2 coat protein; higher = weaker binding; RNA-MaP array; FMN 200 µM where present
Summary of the method: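 The apparent Kd is the median of filtered binding-curve fits, one per cluster, to green signal normalised to red-channel RNA signal and control-cluster median Fmax. The clusters were on Illumina sequencing chips, and stalled E. coli RNA polymerase had transcribed the designs on them. Titration used SNAP-549-labelled MS2 coat protein from 0.7 or 1.5 nM, doubling to 3 µM, without and then with constant ligand, in 100 mM Tris-HCl pH 7.5, 80 mM KCl, 4 mM MgCl2, BSA, DTT, yeast tRNA and Tween-20.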

[1] = designed as: OFF switch for flavin mononucleotide, no ligand
[2] = ligand present: flavin mononucleotide, designed as: OFF switch for flavin mononucleotide
[3] = designed as: ON switch for flavin mononucleotide, no ligand
[4] = ligand present: flavin mononucleotide, designed as: ON switch for flavin mononucleotide

Sequence	apparent Kd [1] [nM]	apparent Kd [2] [nM]	apparent Kd [3] [nM]	apparent Kd [4] [nM]
AUGCUUCACACAGGAUAUACAUGAGGAUCACCCAUGUGUGGGCGGUAGCUCGAAAGAGCUACCGGGUAGAAGGGUGUGAAGCAU	27.1	132	–	–
GACUGGCAGCUAGGAUAUGGGCGAUCACAUGAGGAUCACCCAUGUCAACAUCAAAACAAGAUUAACCAGAAGGAGCCGCGGGUU	–	–	16.1	110
UUAUAAAGUGUGAGGAUAUGCUGGUCCUUGGAUCAGCAGAAGGCACAUGAGGAUCACCCAUGUAAUAUAUUUUU	89.8	309	–	–
AGCAUGUAAGGAUAUGCAACACAGCUUUCAAUCGCUGUGCCGCAGAAGGUACAUGAGGAUCACCCAUGUGCUCC	85.5	91.2	–	–
GUGGUCAGACAUGAGGAUCACCCAUGUGGAAUAAAUAAGGAGAAGGAUAUCGAAUAUAGGAUAUACGAGAAGGUCUGGUUGGUG	–	–	77.3	83.1
AAAUAGAUACAUGAGGAUCACCCAUGUUAAUAGGUGUUUGUCAGAAGGCAUUAUGAGAGAAUUAAUGAGGAUAUGAAAUAUGAU	–	–	39.3	22.8
GCACUUACGUUAGGAUAUGUAUCGGAAAACGAUACAGAAGGAAUAUGGGAACAUGAGGAUCACCCAUGUUCCUGAGACGAGUGC	–	–	69.1	41.6
GAUACACAUGAGGAUCACCCAUGUUAGGAUAUUAGCGGGAAAGCUGUCAGACAGUCGAUGAGAAGGAACAGGAG	32.5	31.6	–	–
UUAAAUCAUGUAGGAUAUGCAUGGCGAAGCUACGCAGAAGGACAUGAGGAUCACCCAUGUUAAAGCUACCGAGUUCGGUGGCAA	116	156	–	–
UGGUACUAUGGAGGAUAUGGGAAGAUACAUGAGGAUCACCCAUGUUUAAGAAUGCCGAGAGGCAACUAGAAGGCCCUAGUACCU	–	–	349	32.7
CAUUAACAUGAGGAUCACCCAUGUGAGGAUAUGAUAUUACUAGGACGGCUGUAAUCAAUCAGAAGGCACAUCUU	20.4	44.5	–	–
GGAAUCUAGUCAGGAUAUCGGGCAAUAAUUGCACGAGAAGGGACAUGAGGAUCACCCAUGUACACCUCUGGUGAGUCUCGCAGG	16	44.3	–	–
CUGAGCAAUCAAGGAUAUCACGUCGAUUAGACGUGAGAAGGUGAUCAUUACAUGAGGAUCACCCAUGUAUUACAUGGAGCUCAG	–	–	1370	365
CAGCCCUGAGGAUAUCCAUCCUUGUACAUGAGGAUCACCCAUGUUCUCCUCUGGGCUUUGGGAGAAGGCAGGUAUC	59.6	58.7	–	–
AAGGUCAAGAUAGGAUAUGUUUCAUGAUAGAUAACAGAAGGAUCUAGAACAUGAGGAUCACCCAUGUGGCACAUAGAGUGGUGA	–	–	429	441
UUGGGUUUGCGAGGAUAUCGUUUGUGAUUUGAUCGAGAAGGCGCUAUUUAAAUUAUUUUAACAUUACAUGAGGAUCACCCAUGU	–	–	19.1	17.2
UGAUAGGACAGAGGAUAUACGUGCUGGAGAUACUAGCAAAGUAUCUCGACAUGAGGAUCACCCAUGUAGAAGGCUGUCCUAUCU	25.2	89.4	–	–
AUCAGCUCGUCAGGAUAUACGUCACUGCGUCAGCAGUGUGGUAAGAUCACAUGAGGAUCACCCAUGUAGAAGGGACGGGCUGAU	13.8	253	–	–
GUGUACAGAGGAUAUACAUGAGCUAGGAAACUAGCAACCUCACAUGAGGAUCACCCAUGUAGAAGGCUGUACAC	32.7	25.8	–	–
CAGCGAAAGCUGAAUCUGUAGAGAGAGGAUAUACGUCAUAAGGUGCAAACAUGAGGAUCACCCAUGUAGAAGGCUCUCUACAGU	55.8	460	–	–
CUUUUGUGAGGAUAUCAGUAGUAAAAAAAUAAAAUUACUACUUAGAAGGCACAUGAGGAUCACCCAUGUUCCUC	23.4	53	–	–
GGAGCCGAUACUGAGGAUAUUCAUAUUAAAACAUGAGGAUCACCCAUGUAGGCCAGAAGGCCUUGGGAGAAGGCAGAUCGGCUCC	–	–	417	26
ACAUGAGGAUCACCCAUGUAUACAUAGGAUAUUGGUGAUCAGGGAUGUUUUACAGGAUAUGUCUGCGAGAAGGAUGCAAGAUGU	–	–	398	69
AAAAUCUAUUGAGGAUAUUCAUACACUACAUACGAAGAAGGCAAACAAUCAUGAGGACAUGAGGAUCACCCAUGUUGUGACCAU	–	–	24	15.5
GAUACACAUGAGGAUCACCCAUGUGAGGAUAUGCGUACGUUGUCCGUAGGCGACGUGCGCAGAAGGCGCGUGAG	52.6	84	–	–
CUUUUGUGAGGAUAUUAGUAGUAAAUGAAUAAAAUUACUACUGAGAAGGCACAUGAGGAUCACCCAUGUUCCUC	44.1	493	–	–
UGUGCGUUGAUCUUCGAUCGGAGUACAUGAGGAUCACCCAUGUAGGAUAUUCAAAGACGCAGAUAGAAGAAGGACAUCGGUUUA	11.9	11.1	–	–
GUCCGAAGGGAGAAGGGCUAGGAGGUCCAGCUUAUGUGUGUUGCAACAUGAGGAUCACCCAUGUAGCAGGAUAUCCCUCGUACA	44.5	333	–	–

Sequence	apparent Kd [1] [nM]	apparent Kd [2] [nM]	apparent Kd [3] [nM]	apparent Kd [4] [nM]
GCAGGAUAAGUCAGGAUAUACCUAUGGAUACAUAGGUAGAAGGGACAUGAGGAUCACCCAUGUUACUCGCCUGC	12.6	23.6	–	–
GCUAGUAUUGCAGGAUAUUGUAAUUUAUUAUUUCAAGAAGGGCAUUACAUGAGGAUCACCCAUGUCAUCCUAUGGUAUACUAGC	10.6	22.8	–	–
AACAAUCUAUCUGAGGAUAUCAUGAAAAAAACAUGAGGAUCACCCAUGUGCAGGAAAACUGCAUAUGAGAAGGCAGAUAGAUUGU	–	–	603	26.2
GAAAAGUCAGGAUAUGCAGAUAAAAAAACGAAAAAAAAUCUGCAGAAGGGACAUGAGGAUCACCCAUGUAAAAG	35.3	74.6	–	–
UGAUACAUGAGGAUCUCCCAUGACAUGAGGAUCACCCAUGUGCAGGAUAUACGUGUGAUAAUAUAGUAGAAGGGCAGUCUAUGU	189	248	–	–
CUCGUGUCGGAGGAUAUCCAGCGCGAAAAUAAAGGAGAAGGCCGCACAUGAGGAUCACCCAUGUAACAUGGUCC	56.2	76.4	–	–
CGCACUAUACAUGAGGAUCACCCAUGUUAUUAUGAGAUAGUCAGAAGGCAUUGUUAGUGAUAUUAUGAGGAUAUGAAUAGUGCG	–	–	156	89.8
GUAGCUACAUGAGGAUCACCCAUGUAGGAUAUCGCUAUUGUAAUCAUGUUACAUGAUUACAAUAGCGAGAAGGACGUGUGCUAC	9.03	10.4	–	–
UCCAAACUUGGACUUGGUGGUGCAUAGGAUAUCCUUGGACAUGAGGAUCACCCAUGUACAACUGUGGAGAAGGGUGCAGGGCCU	–	–	427	91.3
AUUAUUAAGUUAGGAUAUAGUAAAAUAAUUUAAUUAGAAGGAGCUCACAUGAGGAUCACCCAUGUAAGAGGAUCACCCAUGUAU	22.3	16.5	–	–
CUGGUUGUCGAGGAUAUGCACCGGCUCGCUGACGCAGAAGGCGACACAUGAGGAUCACCCAUGUCGGUUCGCGA	15.6	31.3	–	–
GGGCGUGAAGGAUAUACAUGAGGAUCACCCAUGUGGGAGGAGAGUGGUGAGGAGGCUGGUAGAAGGUCAGGAGG	39.1	32.9	–	–
GGUGGACAUGAGGAUCACCCAUGUGAGGAUAUCGGCUGGUACGUGUUGGCUGGCAUCUCGAGAAGGCACAUAGU	80.9	180	–	–
UUACUCAUGUAAGGAUAUGCAGCCGCUUCGGCUGCAGAAGGUACUAUAAUACAUGAGGAUCACCCAUGUCUUUUUAAUUUAGAC	–	–	82.7	36.5
AUCAGCUCGUCAGGAUAUACGUCACUGCGUCAGCGGUGUGGUAAGAUCACAUGAGGAUCACCCAUGUAGAAGGGACGAGCUGAU	13.6	232	–	–
AAUAACAGAGGAUAUACUGUUUUAUGUGUUUGUUGUUUUGAACAUGAGGAUCACCCAUGUAGAAGGCUGAUUAA	35.3	33.5	–	–
GGUGGACAUGAGGAUCACCCAUGUGAGGAUAUCGGCCGGUUCGCGGUGGCUGGCGUCUCGAGAAGGCACAUAGU	99.1	139	–	–
GUCUUCCUAGGAUAUACAUGAGGAUCACCCAUGUACAGUUUCGUCUAAGGAUACUCGCGUAGAAGGAGGUGGAU	21.9	42.7	–	–
GUACUGAAGCCUUGCUUUAGUCGUACAUGAGGAUCACCCAUGUAGGAUAUGGUAGGCUUUGCUUACUAGAAGGAUAGAGUGAUC	56.1	34	–	–
GGAGACCUCACAGGAUAUGCUGGACUUUGUCCAGCAGAAGGGUGAAAACAUGAGGAUCACCCAUGUAUGGUCUCCAAAUUUAAU	–	–	183	13.7
UUGUUCUGAGGAUAUACAUGAGGAUCACCCAUGUGUUUCUGCUUGGUGUCUUGCGUAUGUAGAAGGCUGUUCUC	36.5	36.3	–	–
GCGAUGUUAGGAUAUUGCAUGUAGUGGGUUCCCAGCUGCGUUAAGAAGGGACAUGAGGAUCACCCAUGUGAUGA	497	384	–	–
GUUCUUCCUGUAAGGAUAUCCAUGUAUCAAUGUAUGGAGAAGGUACAUGAGGAUCACCCAUGUCACCCGCGUUA	16.6	39.8	–	–
AAAAAAAAAAGCUAGGAUAUCCAAAAAAAAACAUGAGGAUCACCCAUGUAAAAAAAAAAAAAAUGGGAGAAGGAGCAAAAAAAAAA	–	–	52.4	26.9
GAGCCCUAAGGAUAUAGAAGGUCCAACAUGAGGAUCACCCAUGUACGGUGUGGACGUGGGCUAGAAGGUGGAACUU	188	147	–	–
UUUUAACAUGAGGAUCACCCAUGUGAGGAUAUCGAAAUUUAUAUUAAUAUUUAUAAAACGAGAAGGCACAUUUU	104	82.8	–	–
AAGUAGAUCCGAGGAUAUACAAAGUGGAAUCGCUACAUGAGGAUCACCCAUGUAGAAGGCGGAUCUACAGGUACUAAAGUACCA	8.01	68.3	–	–
